From ChEMBL document CHEMBL3414463, “Discovery of potent and selective 8-fluorotriazolopyridine c-Met inhibitors” (J Med Chem, 2015)

Assays:
[1] = target: T1, Hepatocyte growth factor receptor (Homo sapiens, UniProt P08581); experiment: Inhibition of recombinant c-Met kinase domain (unknown origin) incubated for 30 mins using gastrin peptide substrate by HTRF assay
[2] = target: T1, Hepatocyte growth factor receptor; experiment: Inhibition of HGF-stimulated c-Met autophosphorylation in serum starved human PC3 cells pre-incubated for 1 hr followed by human recombinant HGF stimulation for 10 mins by quantitative electrochemiluminescence immunoassay; assay type: cell-based, PC-3
Outline: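 Serum-starved PC-3 cells (plated in high-glucose DMEM/10% FBS, then 16 h in low-glucose DMEM with 0.1% BSA) were treated with a 10-point inhibitor dilution for 1 h at 37 °C. Cells were then stimulated with 200 ng/mL recombinant human HGF for 10 min and lysed. Phospho-c-Met was captured with biotinylated anti-c-Met and 4G10 by electrochemiluminescence. IC50, n ≥ 2.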

Rattus norvegicus [3] = experiment: Clearance in Sprague-Dawley rat at 0.25 mg/kg, iv; assay type: ADME, organism-based; set-up: dose 0.25 mg/kg, route intravenous; conditions: in vivo
[4] = Volume of distribution at steady state in Sprague-Dawley rat at 0.25 mg/kg, iv; assay type: ADME, organism-based; set-up: dose 0.25 mg/kg, route intravenous; conditions: in vivo, read-out: Vdss
Outline: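 Male Sprague-Dawley rats were given a single IV dose of 0.25 mg/kg. The vehicle was DMSO, or for some compounds 20% (w/v) hydroxypropyl β-cyclodextrin in water adjusted to pH 3.5 with MSA. NC marks cases where the terminal disposition rate constant could not be characterized for lack of slope.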

[5] = Half life in Sprague-Dawley rat at 0.25 mg/kg, iv; assay type: ADME, organism-based; set-up: dose 0.25 mg/kg, route intravenous; conditions: in vivo
Rattus norvegicus [6] = experiment: AUC (0 to infinity) in Sprague-Dawley rat at 0.25 mg/kg, iv; assay type: ADME, organism-based, Plasma; set-up: dose 0.25 mg/kg, route intravenous, time infinity; conditions: in vivo
[7] = Oral bioavailability in Sprague-Dawley rat at 2 mg/kg; assay type: ADME, organism-based; conditions: in vivo
Outline: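 Male Sprague-Dawley rats given 2.0 mg/kg orally in 2% (w/v) hydroxypropylmethylcellulose, 1% (w/v) Tween 80 in water, pH 2.2 (adjusted with HCl or MSA). Some inhibitors instead used 10% (v/v) dimethylacetamide in the same vehicle.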

Liver microsome [8] = experiment: Unbound clearance rat liver microsomes at 1 uM in presence of NADPH by LC-MS/MS method; assay type: ADME
Outline: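 Aliquots were taken at 0, 10, 20, 30 and 40 min, quenched with an equal volume of acetonitrile, centrifuged and analysed by LC/MS/MS.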

Liver microsome [9] = experiment: Drug metabolism in human liver microsomes assessed as formation of (S)-2-(6-(1-(8-fluoro-6-(3-methylisoxazol-5-yl)-[1,2,4]triazolo[4,3-a]pyridin-3-yl)ethyl)quinolin-3-yloxy)ethanol in presence of NADPH by LC-MS/MS method; assay type: ADME
Outline: (§1)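 Compound incubated with NADPH in mouse, rat, dog, monkey or human liver microsomes. Metabolites were identified by accurate mass spectrometry and MS/MS, and selected ion chromatograms were used to build metabolite profiles.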

[10] = Drug metabolism in monkey liver microsomes assessed as formation of (S)-2-(6-(1-(8-fluoro-6-(3-methylisoxazol-5-yl)-[1,2,4]triazolo[4,3-a]pyridin-3-yl)ethyl)quinolin-3-yloxy)ethanol in presence of NADPH by LC-MS/MS method; assay type: ADME, Macaca mulatta; conditions: rhesus monkey; outline: as §1
Liver microsome [11] = experiment: Drug metabolism in rat liver microsomes assessed as formation of (S)-2-(6-(1-(8-fluoro-6-(3-methylisoxazol-5-yl)-[1,2,4]triazolo[4,3-a]pyridin-3-yl)ethyl)quinolin-3-yloxy)ethanol in presence of NADPH by LC-MS/MS method; assay type: ADME; outline: as §1
Liver microsome [12] = experiment: Drug metabolism in dog liver microsomes assessed as formation of (S)-2-(6-(1-(8-fluoro-6-(3-methylisoxazol-5-yl)-[1,2,4]triazolo[4,3-a]pyridin-3-yl)ethyl)quinolin-3-yloxy)ethanol in presence of NADPH by LC-MS/MS method; assay type: ADME, Canis lupus familiaris; outline: as §1
[13] = Drug metabolism in mouse liver microsomes assessed as formation of (S)-2-(6-(1-(8-fluoro-6-(3-methylisoxazol-5-yl)-[1,2,4]triazolo[4,3-a]pyridin-3-yl)ethyl)quinolin-3-yloxy)ethanol in presence of NADPH by LC-MS/MS method; assay type: ADME; outline: as §1
Liver microsome [14] = experiment: Drug metabolism in human liver microsomes assessed as formation of (S)-2-(6-(1-(8-fluoro-6-(3-methylisoxazol-5-yl)-[1,2,4]triazolo[4,3-a]pyridin-3-yl)ethyl)quinolin-3-yloxy)acetic acid in presence of NADPH by LC-MS/MS method; assay type: ADME; outline: as §1
Liver microsome [15] = experiment: Drug metabolism in rat liver microsomes assessed as formation of (S)-2-(6-(1-(8-fluoro-6-(3-methylisoxazol-5-yl)-[1,2,4]triazolo[4,3-a]pyridin-3-yl)ethyl)quinolin-3-yloxy)acetic acid in presence of NADPH by LC-MS/MS method; assay type: ADME; outline: as §1
[16] = Drug metabolism in monkey liver microsomes assessed as formation of (S)-2-(6-(1-(8-fluoro-6-(3-methylisoxazol-5-yl)-[1,2,4]triazolo[4,3-a]pyridin-3-yl)ethyl)quinolin-3-yloxy)acetic acid in presence of NADPH by LC-MS/MS method; assay type: ADME, Macaca mulatta; conditions: rhesus monkey; outline: as §1
Liver microsome [17] = experiment: Drug metabolism in dog liver microsomes assessed as formation of (S)-2-(6-(1-(8-fluoro-6-(3-methylisoxazol-5-yl)-[1,2,4]triazolo[4,3-a]pyridin-3-yl)ethyl)quinolin-3-yloxy)acetic acid in presence of NADPH by LC-MS/MS method; assay type: ADME, Canis lupus familiaris; outline: as §1
[18] = Drug metabolism in mouse liver microsomes assessed as formation of (S)-2-(6-(1-(8-fluoro-6-(3-methylisoxazol-5-yl)-[1,2,4]triazolo[4,3-a]pyridin-3-yl)ethyl)quinolin-3-yloxy)acetic acid in presence of NADPH by LC-MS/MS method; assay type: ADME; outline: as §1
Mus musculus [19] = experiment: Inhibition of human recombinant HGF-stimulated c-Met autophosphorylation in Balb/c mouse assessed as relative phospho c-Met level at 10 mg/kg, po administered as single dose and measured 1 hr before mouse sacrifice by electrochemiluminescence immunoassay; assay type: functional; set-up: scale not given: the % may be the effect or the level left
Outline: (§2)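 Mice received a single 10 mg/kg oral dose. Human recombinant HGF (12 μg) was given IV at 1, 3, 6, 9, 12 or 24 h postdose, and liver was harvested 5 min later. Liver phospho-c-Met was measured by electrochemiluminescent immunoassay. Mean ± SD, n = 3; ANOVA with Bonferroni/Dunn test versus HGF control.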

Mus musculus [20] = experiment: Inhibition of human recombinant HGF-stimulated c-Met autophosphorylation in Balb/c mouse assessed as relative phospho c-Met level at 10 mg/kg, po administered as single dose and measured 3 hrs before mouse sacrifice by electrochemiluminescence immunoassay; assay type: functional; set-up: scale not given: the % may be the effect or the level left; outline: as §2
Mus musculus [21] = experiment: Inhibition of human recombinant HGF-stimulated c-Met autophosphorylation in Balb/c mouse assessed as relative phospho c-Met level at 10 mg/kg, po administered as single dose and measured 6 hrs before mouse sacrifice by electrochemiluminescence immunoassay; assay type: functional; set-up: scale not given: the % may be the effect or the level left; outline: as §2
Mus musculus [22] = experiment: Inhibition of human recombinant HGF-stimulated c-Met autophosphorylation in Balb/c mouse assessed as relative phospho c-Met level at 10 mg/kg, po administered as single dose and measured 9 hrs before mouse sacrifice by electrochemiluminescence immunoassay; assay type: functional; set-up: scale not given: the % may be the effect or the level left; outline: as §2
Mus musculus [23] = experiment: Inhibition of human recombinant HGF-stimulated c-Met autophosphorylation in Balb/c mouse assessed as relative phospho c-Met level at 10 mg/kg, po administered as single dose and measured 12 hrs before mouse sacrifice by electrochemiluminescence immunoassay; assay type: functional; set-up: scale not given: the % may be the effect or the level left; outline: as §2
Mus musculus [24] = experiment: Inhibition of human recombinant HGF-stimulated c-Met autophosphorylation in Balb/c mouse assessed as relative phospho c-Met level at 10 mg/kg, po administered as single dose and measured 24 hrs before mouse sacrifice by electrochemiluminescence immunoassay; assay type: functional; set-up: scale not given: the % may be the effect or the level left; outline: as §2

T1 sequence (P08581 whole entry, the tested form may be a part): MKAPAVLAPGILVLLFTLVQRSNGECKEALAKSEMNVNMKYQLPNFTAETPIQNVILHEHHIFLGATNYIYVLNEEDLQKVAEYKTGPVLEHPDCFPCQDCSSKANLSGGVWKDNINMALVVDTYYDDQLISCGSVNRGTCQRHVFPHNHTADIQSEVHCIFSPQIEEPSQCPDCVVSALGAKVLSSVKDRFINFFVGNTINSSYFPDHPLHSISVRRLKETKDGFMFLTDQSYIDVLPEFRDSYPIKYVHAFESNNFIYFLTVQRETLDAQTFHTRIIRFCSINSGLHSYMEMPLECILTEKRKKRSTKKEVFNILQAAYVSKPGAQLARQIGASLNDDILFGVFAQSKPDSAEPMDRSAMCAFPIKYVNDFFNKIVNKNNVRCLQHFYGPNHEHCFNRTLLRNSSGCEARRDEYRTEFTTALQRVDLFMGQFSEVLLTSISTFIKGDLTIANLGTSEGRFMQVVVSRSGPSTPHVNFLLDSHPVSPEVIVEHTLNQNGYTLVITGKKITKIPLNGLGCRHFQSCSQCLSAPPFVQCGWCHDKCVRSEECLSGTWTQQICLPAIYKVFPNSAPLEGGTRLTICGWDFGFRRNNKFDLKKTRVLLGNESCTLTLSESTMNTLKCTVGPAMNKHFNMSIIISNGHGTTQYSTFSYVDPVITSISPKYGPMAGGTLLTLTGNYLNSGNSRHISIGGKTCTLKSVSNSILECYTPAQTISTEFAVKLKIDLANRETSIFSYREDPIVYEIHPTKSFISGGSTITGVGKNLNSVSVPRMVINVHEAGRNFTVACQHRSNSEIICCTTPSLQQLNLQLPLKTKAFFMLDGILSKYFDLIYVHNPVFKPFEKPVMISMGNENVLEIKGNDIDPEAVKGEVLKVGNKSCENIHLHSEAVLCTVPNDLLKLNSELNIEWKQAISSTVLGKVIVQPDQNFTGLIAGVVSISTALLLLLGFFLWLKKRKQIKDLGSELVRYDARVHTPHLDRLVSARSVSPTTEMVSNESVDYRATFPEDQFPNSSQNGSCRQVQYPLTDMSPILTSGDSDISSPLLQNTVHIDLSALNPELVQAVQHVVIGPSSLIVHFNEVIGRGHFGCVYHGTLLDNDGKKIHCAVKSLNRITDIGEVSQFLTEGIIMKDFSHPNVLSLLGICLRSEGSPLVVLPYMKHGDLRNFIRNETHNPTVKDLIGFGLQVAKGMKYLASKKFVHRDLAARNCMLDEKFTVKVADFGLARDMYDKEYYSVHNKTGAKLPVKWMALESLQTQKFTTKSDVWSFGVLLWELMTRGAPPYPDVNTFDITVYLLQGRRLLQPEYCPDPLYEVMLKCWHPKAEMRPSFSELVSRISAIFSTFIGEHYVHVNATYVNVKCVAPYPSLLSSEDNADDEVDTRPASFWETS

IC50 [1]: 1 nM | IC50 [2]: 5 nM | CL (Rattus norvegicus [3]): 9.5 mL/min/kg | Vd [4]: 4.9 L/kg | half-life [5]: 4.2 h | AUC (Rattus norvegicus [6]): 3.1 µM·h | bioavailability [7]: 46% | CL free (Liver microsome [8]): 417 mL/min/kg | Drug metabolism (Liver microsome [9]): metabolite_detected | Drug metabolism [10]: metabolite_detected | Drug metabolism (Liver microsome [11]): metabolite_detected | Drug metabolism (Liver microsome [12]): metabolite_detected | Drug metabolism [13]: metabolite_detected | Drug metabolism (Liver microsome [14]): metabolite_detected | Drug metabolism (Liver microsome [15]): metabolite_detected | Drug metabolism [16]: metabolite_detected | Drug metabolism (Liver microsome [17]): metabolite_detected | Drug metabolism [18]: metabolite_detected
SMILES: COCCOc1cnc2ccc([C@H](C)c3nnc4c(F)cc(-c5cc(C)no5)cn34)cc2c1
Activity (Mus musculus [19]): 96% | Activity (Mus musculus [20]): 99% | Activity (Mus musculus [21]): 94% | Activity (Mus musculus [22]): 64% | Activity (Mus musculus [23]): 47% | Activity (Mus musculus [24]): 27%
